High-throughput results as filed in PubChem.
PvdQ inh – P. aeruginosa PvdQ acylase inhibitors, primary screen, biochemical, fluorescence, plate reader and imaging, single point. purified PvdQ acylase. inhibition, % at 10 µM. hit rate 0.063% among 340,000; in the data active means inhibition above about 30%, passing the limit was not always enough;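 further: 0% = vehicle neutral wells and 100% = reference inhibitor wells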
VIM-2 inhibitor – VIM-2 metallo-beta-lactamase inhibitors, primary screen, biochemical, epi-absorbance readout, Pseudomonas aeruginosa enzyme; hit rate 0.89% among 290,000; purified VIM-2, nitrocefin hydrolysis, epi-absorbance fluorescence; AID 1527, 2009; inhibition, % at 5.6 µM;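 active means inhibition above the mean of all tested compounds plus 3 SD, cutoff set per screening run, cut at about 7.5% in these data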;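 further: red hydrolysis product quenches plate fluorescence so inhibitors raise well fluorescence; 0% = enzyme with DMSO and 100% = DMSO without enzyme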
PLCb3 inh – human PLC-beta3 inhibitors, primary screen, biochemical, fluorescence. AID 720704, 2013. Purified PLC-beta3, fluorogenic substrate. inhibition, % at 12.2 µM. hit rate 0.18% among 370,000. 1-phosphatidylinositol 4,5-bisphosphate phosphodiesterase beta-3 (Homo sapiens), Q01970; in the data active means inhibition above about 11%;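 further: 0% = median of compound wells on plate and 100% = full blocker control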
IMP-1 inhibitor – IMP-1 metallo-beta-lactamase inhibitors, primary screen, biochemical, epi-absorbance readout, Pseudomonas aeruginosa enzyme; inhibition, % at 5.6 µM; purified IMP-1, nitrocefin hydrolysis, epi-absorbance fluorescence; hit rate 0.45% among 290,000; metallo-beta-lactamase IMP-1 (Pseudomonas aeruginosa); AID 1556, 2009;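 active means inhibition above the mean plus 3 SD of all compounds in the same screening run, cut at about 4.5% in these data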;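 further: 0% = IMP-1 with DMSO and 100% = DMSO wells lacking enzyme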
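Material – recombinant IMP-1 enzyme, purified · Amount – IMP-1 0.2 nM before substrate addition · Medium – HEPES buffer pH 7.1 with ZnSO4 and Brij 35 · Timing – 25 °C, 15 min preincubation, 25 min reaction · Measured by – plate fluorescence quenching by hydrolysis product, ex 480/em 530 nm · Read-out – percent enzyme inhibition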
PLC-gamma1 inh – PLC-gamma1 enzyme inhibitors, primary screen, biochemical, fluorescence, purified enzyme; 1-phosphatidylinositol 4,5-bisphosphate phosphodiesterase gamma-1 (Homo sapiens), P19174; fluorogenic substrate; inhibition, % at 12.2 µM; hit rate 0.84% among 370,000; AID 720700, 2013
PLCg1 ctr – PLC-gamma1 enzyme inhibitors, counter-screen for PLC-beta3 inhibitor project, biochemical, fluorescence; shares compounds with PLC-gamma1 inh; purified PLC-gamma1, fluorogenic substrate; inhibition, % at 12.3 µM; hit rate 3.1% among 3,300; AID 743258, 2014
PLCbeta3 conf – PLC-beta3 inhibitor confirmation, biochemical, fluorescence, purified enzyme. hit rate 1% among 3,300. fluorogenic substrate fluorescence. shares compounds with PLC-gamma1 inh. inhibition, % at 12.3 µM; in the data active means inhibition above about 11%
An asterisk follows results filed as active; x = no result given. Most compounds without a hit are left out; they make up all but 2% or so of the library. Unless noted, no stated cut-off is given here; in the data, active means inhibition above about 9.5%; inactive means the rest.

SMILES	PvdQ inh	VIM-2 inhibitor	PLCb3 inh	IMP-1 inhibitor	PLC-gamma1 inh	PLCg1 ctr	PLCbeta3 conf
N#Cc1ccc(OC[C@@H](O)CN2CCC(C(O)(c3ccccc3)c3ccccc3)CC2)cc1F	x	x	-1.4	x	2.5	x	x
O=C(N/N=C/c1ccc(Br)s1)c1ccco1	-6.5	-1.4	1.7	-2.0	2.1	x	x
O=C(CN1C(=O)NC2(CCCC2)C1=O)N1CCN(S(=O)(=O)c2cc(Cl)ccc2Cl)CC1	-2.5	x	-15.1	x	10.3*	-3.6	-5.1
CCOC(=O)C(CCCOc1ccccc1C)C(=O)OCC	-8.0	0.9	-11.2	-2.8	11.9*	-5.4	-2.1
COc1ccc(CNC(=O)C2(C)Cc3c(-c4cccc(C(N)=O)c4)ccnc3O2)cc1OC (stereo unspecified)	x	x	3.4	x	10.3*	-4.0	-2.3
CCOc1ccc(-n2c(SCC(=O)Nc3ccc(S(=O)(=O)Nc4cc(C)nc(C)n4)cc3)nnc2-c2ccco2)cc1	x	x	3.3	x	-1.0	x	x
O=S(=O)(c1ccccc1)N1N=C(c2cccs2)CC1c1ccc(F)cc1 (stereo unspecified)	-22.0	-1.5	12.2*	-1.5	3.7	-4.1	-4.4
CSc1cccc(NC(=S)N(CCCN2CCCC2)Cc2cccs2)c1	-8.6	-1.1	2.1	-0.6	12.6*	-9.0	-3.2
O=C(Cc1ccccc1)Nc1ccccc1C(=O)Nc1ccccc1	-4.9	-0.9	-1.8	-4.7	-0.8	x	x
CCC(=O)N1CCc2cc(Br)c(S(=O)(=O)NCc3ccccc3OC)cc21	x	x	0.1	x	-1.6	x	x
CC1(C)c2ccccc2-c2nc3ccccc3cc2C1O (stereo unspecified)	-9.4	-1.6	-2.2	-2.6	10.8*	-9.0	-10.3
CN(CCOC(=O)c1cc2ccccc2o1)C1CN(Cc2cn(Cc3ccc([N+](=O)[O-])cc3)nn2)S(=O)(=O)C1 (stereo unspecified)	x	x	4.1	x	-0.1	x	x
CC(Nc1ccc(Br)cn1)c1cc(Cl)ccc1O (stereo unspecified)	-4.0	-0.2	4.1	-3.6	9.7*	-0.9	1.5
COc1ccc(N2CCN(C(=O)CCc3ccc(S(=O)(=O)NCC(C)C)cc3)CC2)cc1	-0.5	-1.3	1.6	-4.7	9.6*	-0.4	0.3
Cc1nnc2sc(SCC(=O)N3CCC(C)CC3)nn2c1=O	4.7	-2.0	-2.4	-4.6	0.0	x	x
COC(=O)[C@]12C[C@H](CC(=O)NCC34CC5CC(CC(C5)C3)C4)C(=O)N(Cc3ccco3)C1=C[C@H](C1CCCC1)O[C@@H]2C	x	x	2.1	x	0.3	x	x
CCOC(=O)[C@]12CCCCC/C=C\1N(Cc1ccc(OC)cc1)C(=O)[C@H]2CC(=O)NCC12CC3CC(CC(C3)C1)C2	x	x	3.6	x	1.7	x	x
Cc1ccc(Cn2cc(CN3[C@@H](Cc4ccccc4)COc4cc(Br)ccc4S3(=O)=O)nn2)cc1	x	x	-2.9	x	-1.4	x	x
CN(C(=O)COC(=O)COc1ccc(N(C)S(=O)(=O)c2ccc(Cl)cc2)cc1)c1ccccc1	-13.0	x	-0.9	x	11.8*	-1.9	-0.8
COc1cc2cc(-c3ccc(O)cc3O)nc(C)c2cc1OC	2.6	2.6	-6.0	-0.9	13.4*	-3.6	-0.2
COC(C(=O)NNS(=O)(=O)c1ccc([N+](=O)[O-])cc1)c1ccccc1 (stereo unspecified)	-7.0	-3.6	7.2	-3.1	12.5*	-4.6	-1.3
O=C(c1ccc([N+](=O)[O-])cc1Cl)N1CCN(c2ccccn2)CC1	-5.0	-1.0	-4.2	-1.9	3.9	x	x
CCN(CC)S(=O)(=O)c1ccc(Cl)c(C(=O)NCC2CCCO2)c1 (stereo unspecified)	5.9	-2.8	-1.1	-2.0	2.4	x	x
COCCn1c(=N)c(C(=O)NCCc2ccccc2)cc2c(=O)n3cccc(C)c3nc21	-36.9	-2.6	-350.0	-2.3	-277.8	x	x
CCN(CC)C(=O)CN1C(=O)C2CCCCN2C(=O)c2ccccc21 (stereo unspecified)	x	x	-5.2	x	-4.8	x	x
SMILES	PvdQ inh	VIM-2 inhibitor	PLCb3 inh	IMP-1 inhibitor	PLC-gamma1 inh	PLCg1 ctr	PLCbeta3 conf
OCC1(Cc2cccc(Cl)c2)CCCN(Cc2sc(N3CCCC3)nc2Cl)C1 (stereo unspecified)	4.7	0.6	-1.8	-2.1	12.8*	0.1	-27.5
CC(C)CC(COCc1cccc(C(F)(F)F)c1)N1CCN(C(=O)c2cccc(C(F)(F)F)c2)CCC1=O (stereo unspecified)	-15.9	-3.4	4.6	-1.4	9.6*	1.1	2.4
O=C(CSc1nnc(-c2ccc(Cl)cc2)n1C1CCCCC1)NN=Cc1c(O)ccc2ccccc12	x	x	-4.0	x	-3.1	x	x
O=C(CSc1nnc(Cc2ccccc2)n1-c1cccc(Cl)c1)NNC(=O)Cc1ccccc1	15.0	-2.3	9.3	-2.2	10.2*	-9.4	-4.2
COC(=O)[C@H](C(C)C)N1Cc2nnn(Cc3ccc(C)cc3)c2-c2ccccc2S1(=O)=O	x	x	1.6	x	-2.9	x	x
COc1ccc(Cn2cc(F)c(=O)n(CCC(C)C)c2=O)cc1[N+](=O)[O-]	-22.2	-1.0	7.0	-1.9	13.0*	-6.5	-1.1
